# In ChEMBL document CHEMBL2021778, “Neurosteroid analogues. 17. Inverted binding orientations of androsterone enantiomers at the steroid potentiation site on γ-aminobutyric acid type A receptors” (J Med Chem, 2012):
# Activity calls are given as the source filed them. The rule behind the calls is not given here.
# Assays:
# Oocyte [1] = assay: Modulation of rat alpha1beta2gamma2L GABAA receptor expressed in Xenopus laevis oocytes assessed as […] at 10 uM by electrophysiology assay relative to GABA; format: cell-based
# Outline: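 Rat α1β2γ2L receptors in Xenopus oocytes, two-electrode voltage clamp at −70 mV. Current gated directly by 10 μM compound without GABA, expressed as the ratio to the current from 2 μM GABA. At least four oocytes. Mean ± SEM.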
# [2] = Displacement of [35S]TBPS from GABAA receptor picrotoxin binding site in rat brain membranes; format: cell membranes
# Oocyte [3] = assay: Modulation of rat alpha1beta2gamma2L GABAA receptor expressed in Xenopus laevis oocytes assessed as potentiation of GABA-induced chloride currents at 0.1 uM by electrophysiology assay relative to control; format: cell-based
# Xenopus laevis [4] = assay: Anesthetic effect on Xenopus laevis tadpole assessed as loss of swimming reflex; format: functional, organism-based
# Outline: (§1)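 Xenopus laevis tadpoles, N = 10 or more per concentration, at five or more concentrations from 0.01 μM to 30 μM. Loss of righting reflex (LRR) and loss of swimming reflex (LSR) were scored. EC50 and nHill were taken from concentration–response curves. Recovery was checked after an overnight period. Mean ± SEM.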
# Oocyte [5] = assay: Modulation of rat alpha1beta2gamma2L GABAA receptor expressed in Xenopus laevis oocytes assessed as potentiation of GABA-induced chloride currents at 1 uM by electrophysiology assay relative to control; format: cell-based
# Oocyte [6] = assay: Modulation of rat alpha1beta2gamma2L GABAA receptor expressed in Xenopus laevis oocytes assessed as potentiation of GABA-induced chloride currents at 10 uM by electrophysiology assay relative to control; format: cell-based
# Oocyte [7] = assay: Modulation of GABAA receptor alpha1(Q241L)beta2gamma2L mutant expressed in Xenopus laevis oocytes assessed as potentiation of GABA-induced chloride currents at 1 uM by electrophysiology assay; format: cell-based
# Outline: (§2)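 Oocytes were coinjected with α1(Q241L) cRNA plus wild-type β2 and γ2L cRNA. Recording was by two-electrode voltage clamp at −70 mV, 2–5 days after injection. Responses to a sequence of compound applications were normalised, 4 oocytes per receptor type.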
# Xenopus laevis [8] = assay: Anesthetic effect on Xenopus laevis tadpole assessed as loss of righting reflex; format: functional, organism-based; outline: as §1
# Oocyte [9] = assay: Modulation of GABAA receptor alpha1(Q241L)beta2gamma2L mutant expressed in Xenopus laevis oocytes assessed as potentiation of GABA-induced chloride currents at 0.5 uM by electrophysiology assay; format: cell-based; outline: as §2
# Oocyte [10] = assay: Modulation of rat alpha1beta2gamma2L GABAA receptor expressed in Xenopus laevis oocytes assessed as potentiation of GABA-induced chloride currents at 0.5 uM by electrophysiology assay relative to control; format: cell-based
# Xenopus laevis [11] = assay: Anesthetic effect on Xenopus laevis tadpole assessed as loss of swimming reflex at 10 uM; format: functional, organism-based
# Outline: (§3)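 Tadpoles, 10 per group, exposed at 10 μM. Each animal was scored for swimming reflex, and for death without overnight recovery from loss of swimming reflex. Results are given as the number of animals out of 10.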
# Rattus norvegicus = species: Rattus norvegicus; assay: Displacement of [35S]TBPS from GABAA receptor picrotoxin binding site in rat brain membranes at 10 uM; format: cell membranes
# Xenopus laevis [12] = species: Xenopus laevis; assay: Toxicity in Xenopus laevis tadpole assessed as mortality at 10 uM; format: organism-based; details: in vivo; outline: as §3
SMILES,Ratio (Oocyte [1]),IC50 [2],Ratio (Oocyte [3]),EC50 (Xenopus laevis [4]),Ratio (Oocyte [5]),Ratio (Oocyte [6]),Activity (Oocyte [7]),EC50 (Xenopus laevis [8]),Activity (Oocyte [9]),Activity (Oocyte [10]),Activity (Xenopus laevis [11]),inhibition (Rattus norvegicus),Activity (Xenopus laevis [12])
C[C@@]12CC[C@H](O)C[C@H]1C[C@@H](OCc1ccccc1)[C@@H]1[C@@H]2CC[C@@]2(C)C(=O)CC[C@@H]12,0.11,168 nM,1.25,2930 nM,5.74,25.2,inactive,1210 nM,–,–,–,–,–
C[C@@]12CC[C@H](O)C[C@H]1C[C@@H](OCc1ccccc1)[C@@H]1[C@@H]2CC[C@]2(C)[C@H]1CC[C@]21CO1,0.22,52 nM,3.47,550 nM,20.3,32.4,–,310 nM,inactive,inactive,–,–,–
C[C@]12CC[C@@H](O)C[C@@H]1C[C@H](OCc1ccccc1)[C@@H]1[C@@H]2CC[C@]2(C)C(=O)CC[C@@H]12,0,> 10000 nM,0.97,–,0.9,0.76,–,> 10000 nM,–,–,inactive,35%,–
C[C@]12CC[C@@H](O)C[C@@H]1CC[C@@H]1[C@@H]2[C@@H](OCc2ccccc2)C[C@]2(C)C(=O)CC[C@@H]12,0.2,285 nM,1.08,870 nM,2.96,24.4,inactive,200 nM,–,–,–,–,Toxic
C[C@]12CC[C@@H](O)C[C@@H]1CC[C@@H]1[C@@H]2[C@@H](OCc2ccccc2)C[C@@]2(C)[C@H]1CC[C@@]21CO1,0.42,15 nM,2.99,270 nM,21.2,31.1,–,70 nM,inactive,inactive,–,–,–
C[C@]12CC[C@@H](O)C[C@@H]1CC[C@@H]1[C@@H]2CC[C@]2(C)C(=O)CC[C@@H]12 [ANDROSTERONE],0.02,410 nM,0.97,–,1.41,5.44,–,–,–,–,inactive,–,–
CC(=O)[C@H]1CC[C@H]2[C@@H]3CC[C@H]4C[C@H](O)CC[C@]4(C)[C@H]3CC[C@]12C [BREXANOLONE],0.37,74 nM,1.26,–,3.89,9.65,–,–,inactive,inactive,–,–,–
C[C@]12CC[C@@H](O)C[C@@H]1CC[C@@H]1[C@@H]2CC[C@@]2(C)[C@H]1CC[C@@]21CO1,0.22,105 nM,3.11,–,21.9,33.7,–,–,–,–,–,–,–
C[C@@]12CC[C@H](O)C[C@H]1CC[C@@H]1[C@@H]2[C@H](OCc2ccccc2)C[C@]2(C)[C@H]1CC[C@]21CO1,0.05,2050 nM,1.01,2740 nM,1.3,3.21,–,2640 nM,–,–,–,–,–
C[C@]12CC[C@@H](O)C[C@@H]1C[C@H](OCc1ccccc1)[C@@H]1[C@@H]2CC[C@@]2(C)[C@H]1CC[C@@]21CO1,0.09,6750 nM,0.83,7940 nM,0.88,0.77,–,3220 nM,–,–,–,–,–
"C[C@@]12CCC3C(CC[C@@H]4C[C@@H](O)CC[C@@]34C)C1CCC2=O (single isomer, unassigned)",0.03,311 nM,1.27,–,3.66,18.9,–,–,–,–,–,–,–
"C[C@@]12CC[C@H](O)C[C@H]1CCC1C2CC[C@]2(C)C1CC[C@]21CO1 (single isomer, unassigned)",0.1,467 nM,2.62,–,15.9,26.3,–,–,–,–,–,–,–
C[C@@]12CC[C@H](O)C[C@H]1CC[C@@H]1[C@@H]2[C@H](OCc2ccccc2)C[C@@]2(C)C(=O)CC[C@@H]12,0,> 10000 nM,0.89,3450 nM,0.85,0.6,–,1960 nM,–,–,–,–,Toxic
